Screening results (PubChem)
UCH37 inh = inhibitors of human deubiquitinating enzyme UCH37; Q9Y5K5; purified proteasome/UCH37, Ub-AMC cleavage fluorescence; inhibition, % (concentration not given with the values); 0.33% of 330,000 active; AID 588478;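 active = mean inhibition over replicate wells above about 20%, limit read from the data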;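 note: 0% = compound-free wells with enzyme and 100% = wells lacking proteasome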
Target sequence (Q9Y5K5 whole entry, looked up): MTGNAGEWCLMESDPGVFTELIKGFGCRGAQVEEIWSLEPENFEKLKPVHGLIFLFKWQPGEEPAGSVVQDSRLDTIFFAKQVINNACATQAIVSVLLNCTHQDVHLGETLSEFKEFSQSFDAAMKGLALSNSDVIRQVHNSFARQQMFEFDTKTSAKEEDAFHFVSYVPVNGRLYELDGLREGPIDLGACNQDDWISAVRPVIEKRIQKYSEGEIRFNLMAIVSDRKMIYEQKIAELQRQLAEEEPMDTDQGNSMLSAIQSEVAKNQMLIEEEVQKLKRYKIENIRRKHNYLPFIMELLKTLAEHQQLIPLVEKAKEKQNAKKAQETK
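Material: Human UCH37 enzyme supplied as purified proteasome complex | Schedule: 30 min compound-proteasome preincubation then 25 min substrate reaction, room temperature | Detection: AMC fluorescence from Ub-AMC cleavage, excitation 355 nm, emission 460 nm | Benchmarks: Wells without proteasome as full block, compound-free enzyme plus substrate as uninhibited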
GSTO1 inh = counter-screen for RBBP9 inhibitors: inhibitors of human GSTO1; P78417; recombinant GSTO1, activity-based probe fluorescence polarization; inhibition, % at 5.96 µM; 1.1% of 300,000 active; AID 1974;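 active = inhibition above the campaign mean inhibition plus 3 SD, cut at about 35% in these data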;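 note: 0% = GSTO1-1 with DMSO and 100% = wells lacking GSTO1-1 enzyme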
Target sequence (P78417 whole entry, looked up): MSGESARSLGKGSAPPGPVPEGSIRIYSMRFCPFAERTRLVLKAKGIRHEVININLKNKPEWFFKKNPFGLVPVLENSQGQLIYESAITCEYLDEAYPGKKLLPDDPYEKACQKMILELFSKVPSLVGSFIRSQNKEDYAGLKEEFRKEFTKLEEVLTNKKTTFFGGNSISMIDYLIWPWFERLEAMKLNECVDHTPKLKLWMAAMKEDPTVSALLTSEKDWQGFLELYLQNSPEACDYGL
Apaf-1 inh = blocks human Apaf-1 apoptosome activity; O14727; reconstituted apoptosome caspase-3 activity, DEVD-Rh110 fluorescence; inhibition, % at 20 µM; 0.71% of 330,000 active; active = inhibition of at least 40% at 20 µM;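 note: plate controls were DMSO wells for no effect and DEVD-CHO caspase inhibitor wells for full effect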
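System: Apoptosome proteins | Medium: Hepes pH 7.5 with detergent and BSA | Also added: Cytochrome c trigger plus (Z-DEVD)2-Rh110 caspase-3 substrate | Incubation: 30 min compound preincubation, 50 min activation, room temperature | Detection: Rhodamine 110 fluorescence at Ex 480/Em 540 nm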
PP5 inh = PP5 (human) phosphatase inhibition; P53041; 0.18% of 320,000 active; inhibition, % at 6.7 µM; purified PP5c, OMFP substrate fluorescence;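 active = inhibition above the campaign's mean inhibition across all tested compounds plus 3 SD, cut at about 9.5% in these data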;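 note: 0% = DMSO only and 100% = 100 µM cantharidin control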
CTSL1 counter = cathepsin L1 inhibition, PFM18AAP counter-screen | recombinant F. hepatica cathepsin L1, Z-Leu-Arg-MCA fluorescence | inhibition, % at 5.96 µM | 0.49% of 300,000 active | AID 1906;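 active = inhibition above the mean of all tested compounds plus 3 SD, set per screening campaign, cut at about 17% in these data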;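 note: 0% = plate median of test compound wells and 100% = 1 µM Z-Phe-Ala-diazomethylketone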
PAD4 inh = PAD4 (human) enzyme inhibition; Q9UM07; recombinant PAD4, RCA probe fluorescence polarization; inhibition, % at 6.36 µM; 0.41% of 330,000 active; AID 485272;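 active = percent inhibition above a cutoff equal to the mean of all tested compounds plus 3 SD, cut at about 15% in these data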;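 note: 0% = PAD4 with RCA probe and DMSO and 100% = probe without PAD4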
Starred values were filed as active, the others as inactive; i = inactive; . = no result given. In the library only some 2% were active in any assay of this set; here they are far more common.

SMILES	UCH37 inh	GSTO1 inh	Apaf-1 inh	PP5 inh	CTSL1 counter	PAD4 inh
CCOC(=O)Nc1cccc(OCC(=O)Nc2ccccc2OCC)c1	2	-1	1	0	30*	1
O=[N+]([O-])c1ccc(/C=N/n2c(CO)nc3ccccc32)s1	.	37*	-4	3	1	-9
O=C(CNC(=O)c1ccccc1)OCC(=O)N1N=C(c2ccc(Cl)cc2)CC1c1ccco1 (configuration not stated)	2	3	36	1	20*	-8
CCc1cc2c(SCC(=O)c3ccccc3)ncnc2s1	-1	2	6	-1	19*	2
COc1cc(NC(=O)C2C3CCC(O3)C2C(=O)O)cc(OC)c1 (configuration not stated)	7	3	-3	80*	-1	-5
COc1ccc(C=NNC(=O)c2ccc(NC(=O)c3ccccc3Br)cc2)cc1	3	.	.	.	.	.
COC(CN(C(=O)CCl)C(C(=O)NC1CCCCC1)c1ccccc1C)OC (configuration not stated)	-17	80*	-16	0	20*	2
O=c1c(=Cc2cccn2-c2ccccc2)sc2nc3ccccc3n12	-13	.	.	.	.	.
C[C@H]1c2cccc(O)c2C(=O)C2C(=O)C3(O)C(=O)C(C(N)=O)C(=O)[C@@H](N(C)C)[C@@H]3[C@@H](O)[C@@H]21 (some centres not stated)	4	.	-2	.	.	-1
COC(=O)Cc1cc(=O)[nH]c(N=C(N)Nc2ccc(C)cc2)n1	0	.	.	.	.	.
COc1ccc(CCN(C)C(=O)c2ccc(COc3ccccc3)o2)cc1OC	5	-1	66*	-1	-2	-4
Nc1ccc(C(=O)O)cc1	1	2	-2	2	1	-3
CCCCCCN1C=CC(=C/C=C(\C#N)C(=O)OCC)C=C1	21*	-1	-4	1	10	-9
NS(=O)(=O)c1ccc2c(c1)C(=NO)c1cc(S(N)(=O)=O)ccc1-2	-10	4	0	3	-3	0
CC(=NNC(=O)C(C)Nc1cccc(Cl)c1)c1ccc([N+](=O)[O-])cc1 (configuration not stated)	3	.	.	.	.	.
O=C(/C=C/c1ccccc1)NCC(=O)NN=Cc1cccnc1	1	.	.	.	.	.
CCOC(=O)NN=Cc1cccc(OC)c1	6	.	.	.	.	.
Cc1ccc(-n2nc(C)c(NC(=O)CCl)c2C)cc1	3	84*	-3	2	6	-1
COc1ccc(NC(=O)CCl)cn1	.	56*	67*	1	17*	4
O=C(CCN1C(=O)c2ccccc2C1=O)N1CCN(Cc2ccccc2)CC1	0	8	-19	-3	0	5
O=C(NNC(=O)c1ccccc1F)c1cccc(-n2cccc2)c1	2	36*	14	-1	1	-1
O=C(NCCN1CCOCC1)/C(=C\c1ccccc1Cl)NC(=O)c1ccccc1	4	0	4	1	19*	-10
COc1ccc(N2CCN(C(=O)C(NC(=O)c3c(F)cccc3F)C(C)C)CC2)cc1 (configuration not stated)	3	-1	10	5	26*	-2
CC(C(=O)NCC1CCCCC1)N1CCN(S(=O)(=O)/C=C/c2ccccc2)CC1 (configuration not stated)	2	35*	16	4	1	-3
O=C(c1cnn2ccccc12)N(Cc1ccco1)C1CCCC1	5	1	2	0	47*	2
SMILES	UCH37 inh	GSTO1 inh	Apaf-1 inh	PP5 inh	CTSL1 counter	PAD4 inh
CN(C(=O)Cn1nc(C(=O)O)c2ccccc2c1=O)c1ccccc1	1	11	-5	0	-2	-2
C#CNC(=O)C1(CC=C)CCNCC1	32*	8	-4	-1	0	1
CCOC(=O)c1c2c(n(C)c1COC)C(=O)C(=O)c1ccc(Br)cc1-2	.	56*	97*	-7	6	1
Cc1ccc(C=N/N=C2/NC(=O)C(CC(=O)Nc3ccc(Cl)cc3)S2)o1 (configuration not stated)	5	.	.	.	.	.
Cn1c(SCC(=O)NN=Cc2cc([N+](=O)[O-])ccc2O)nnc1-c1ccccc1	8	.	.	.	.	.
Cc1ccccc1-c1nnc(SCCOc2ccc3c(C)cc(=O)oc3c2)o1	-8	36*	26	0	0	-1
Cc1ccc(NC(=O)c2ccc(CN3CCc4ccccc4C3)cc2)cc1	22*	1	48*	1	-2	-1
CC(=NNC(N)=S)c1cc(-c2ccccc2)c(-c2ccccc2)s1	-15	.	.	.	.	.
COc1cc(/C=C2\CCCc3c2nc2ccccc2c3C(=O)O)cc(Br)c1O	4	-2	2	3	2	-5
CC(C)C(NS(=O)(=O)c1cccs1)C(=O)NCCN1CCN(c2ccccc2)CC1 (configuration not stated)	1	0	11	4	48*	1
Cc1ccc(C(=O)Nc2ccc(C(=O)N/N=C/c3ccccn3)cc2)cc1	.	0	7	-8	19*	-8
COc1cc(S(=O)(=O)N2CCC(O)(c3cccc(C(F)(F)F)c3)CC2)ccc1-n1cnnn1	-1	2	-14	5	-4	0
COc1cccc(C=Nn2nnnc2N)c1O	4	.	.	.	.	.
CC1CCCCC1NC(=O)NC(=O)COC(=O)c1nccnc1N (configuration not stated)	i	.	-6	.	.	-5
COc1cccc(C=NNC(=O)CCc2c(C)n[nH]c2C)c1	29*	.	.	.	.	.
O=C(CN(c1ccc(Cl)cc1)S(=O)(=O)c1ccc(Cl)c([N+](=O)[O-])c1)NCCc1ccc(F)cc1	4	5	5	0	2	2
Nc1cccc(C(=O)NN=Cc2ccsc2)c1	1	.	.	.	.	.
CN(C)c1ccc(/C=N/NC(N)=S)cc1[N+](=O)[O-]	.	2	2	0	19*	-1
O=c1[nH]c(/C=C\c2ccc(O)c(Cl)c2)nc(O)c1[N+](=O)[O-]	21*	4	10	1	9	0
Cc1nc2ccccc2n1/N=C/c1ccc([N+](=O)[O-])s1	.	47*	1	5	3	-15
O=[N+]([O-])c1ccc(-c2ccc(C=NNc3nc(N4CCCCC4)nc(N4CCCCC4)n3)o2)cc1	4	.	.	.	.	.
CNc1cccccc1=S	11	37*	29	2	-1	11
O=C(Nc1nc2c(s1)CCCC2)Oc1ccccc1	1	5	-5	1	28*	1
